Screening results (PubChem BioAssay)
Only some compounds are listed: those with a hit (about 4.9% of all), similar ones and a draw of the others.
STAT3 inh-1: inhibitors of IL-6 induced STAT3 signaling. U3A cells, IL-6 STAT3-luciferase reporter, luminescence; host cell line lacks STAT1. inhibition, % at 5.5 µM. actives 0.89% (n = 190,000);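 active means inhibition above the mean inhibition across all screened compounds plus 3 SD, cut at about 44% in these data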;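 further: 0% = DMSO only wells and 100% = 100 µM nifuroxazide control wells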
APP 5'UTR act: APP 5'UTR luciferase reporter activation | actives 1% (n = 190,000) | activation, % at 2 µM | SH-SY5Y APP 5'UTR luciferase reporter, luminescence; zero percent = DMSO vehicle wells;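 active means activation above a set limit, based on mean plus 3 SD of controls, cut at about 140% in these data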
NF-kB expr up: raises NF-kB expression in human neuronal cells; fold change at 12.5 µM; NF-kB reporter expression; active compounds read high; actives 1.6% (n = 190,000); in the data active means fold change above about 3.3
STAT1 inh: inhibitors of IFN-gamma induced STAT1 signaling | NIH 3T3 STAT1-luciferase reporter, luminescence | inhibition, % at 5.5 µM | actives 0.35% (n = 200,000);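 active means inhibition above a set limit, the mean inhibition across all tested compounds plus 3 SD, cut at about 34% in these data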;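 further: 0% = IFN-gamma with DMSO and 100% = IFN-gamma with 300 µM nifuroxazide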
STAT1 act: STAT1 signaling activation; NIH 3T3 STAT1-luciferase reporter, IFN-gamma, luminescence; 100% = IFN-gamma alone, no compound; actives 2.6% (n = 200,000); activation (% of control), % at 5.5 µM;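 active means activation above the screen-wide mean activation plus 3 SD, cut at about 130% in these data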;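 further: raw ratio to IFN-gamma control signal so 100% means no change and 0% no light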
STAT3 activator: increases IL-6 driven STAT3 reporter signal | U3A cells, IL-6 STAT3-luciferase reporter, luminescence; 100% = signal with IL-6 EC80 alone | activation (% of control), % at 5.6 µM | actives 0.91% (n = 190,000) | AID 871;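 active means activation above the screen-wide mean of compound activation plus 3 SD, cut at about 130% in these data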;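 further: 0% = background luminescence of wells with medium and substrate only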
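Detection: reporter luminescence signal / Assay system: STAT1-lacking human U3A cells, STAT3 luciferase reporter / Incubation: compound pre-incubation 1 h before IL-6, then 6 h stimulation at 37 °C / Control set: IL-6-only high control / Read-out: % activation relative to IL-6 control / Probe or stimulus: Interleukin-6, 33 ng/mL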
STAT3 inh-2: confirmation of STAT3 signaling inhibitors; shares compounds with STAT3 inh-1; U3A cells, IL-6 STAT3 luciferase reporter, luminescence; cell line lacks STAT1; inhibition, % at 5.7 µM; actives 45% (n = 1,200); AID 1265;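 active means inhibition above the hit cutoff computed for the primary STAT3 screen, cut at about 44% in these data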;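 further: 0% = IL-6 plus DMSO and 100% = IL-6 plus nifuroxazide control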
NFkB inh 2: counter-screen for STAT3 inhibitors: NF-kappaB inhibition. shares compounds with STAT3 inh-1. HEK293T NF-kB luciferase reporter, TNF-alpha induced. AID 1308. inhibition, % at 5.7 µM. actives 36% (n = 1,200);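 active means inhibition above the mean of solvent-only control wells plus 3 SD, cutoff set per campaign, cut at about 13% in these data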;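 further: 0% = TNF-alpha with DMSO and 100% = TNF-alpha with MG high control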
STAT1 inh 2: STAT1 inhibition in STAT3 inhibitor counter-screen; AID 1317; shares compounds with STAT3 inh-1; NIH 3T3 STAT1-luciferase reporter, IFN-gamma induced, luminescence; inhibition, % at 5.7 µM; actives 27% (n = 1,200);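 active means inhibition above the mean plus 3 SD of solvent-only control wells, limit set per screening run, cut at about 16% in these data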;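 further: 0% = DMSO with IFN-gamma and 100% = nifuroxazide control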
* marks the source's active call; other numbers are inactive results; x = no result given.

SMILES	STAT3 inh-1	APP 5'UTR act	NF-kB expr up	STAT1 inh	STAT1 act	STAT3 activator	STAT3 inh-2	NFkB inh 2	STAT1 inh 2
Cc1cccc(-n2ncc3c(NCc4ccc5c(c4)OCO5)ncnc32)c1	1	12	1.2	-7	106	99	x	x	x
CCCCCCCCC[n+]1cccc2c3ccccc3ccc21	90*	-29	1.6	31	72	29	89*	57*	33*
O=C(/C=C/Nc1ccccc1)c1ccccc1	67*	172*	9.1*	33	70	46	36	-5	-57
O=C1CCCCC1Sc1nnc(Nc2ccccc2)s1 (stereo unspecified)	-12	58	3.1	-49	144*	112	x	x	x
Oc1cccc(-c2nc3ccccc3s2)c1	74*	116	9*	-3	103	42	37	13*	-12
CCOC(=O)c1c(C)[nH]c(C(=O)COC(=O)CCSc2ccccc2)c1C	-9	39	1.2	-16	115	109	x	x	x
CC(C)n1c(NCCc2ccccc2)nc2c1c(=O)n(C)c(=O)n2C	45*	4	0.56	31	76	65	38	8	32*
CCn1c2ccccc2c2cc(NC(=O)c3cccc(OC)c3OC)ccc21	7	19	1	0	100	93	x	x	x
CC(=O)c1ccc(NC(=O)C2C3C=CC(C3=C(c3ccccc3)c3ccccc3)C2C(=O)O)cc1 (stereo unspecified)	14	29	1.1	3	96	90	x	x	x
Cc1ccc2c(COC(=O)C3=COCCO3)cc(=O)oc2c1	44*	50	3	-36	132*	68	-3	-34	-81
COc1ccc(C(=O)Nc2ccc3c(c2)Cc2ccccc2-3)cc1	4	-8	1.2	1	99	103	x	x	x
Cc1cccc2nc(CSc3nc4ccccc4o3)cn12	9	24	1.4	-16	114	94	x	x	x
COc1cc(NC(=O)CSc2nc(C)c(C)c(C)n2)cc(OC)c1	-5	9	1.2	2	98	105	x	x	x
O=C(O)c1ccccc1N/C=C\[N+](=O)[O-]	11	6	1.1	0	98	96	x	x	x
O=C(CSc1cnc2ccccc2n1)c1ccc(F)cc1	58*	189*	4.1*	-17	115	52	-3	-37	-70
Fc1ccc(NC(=S)Nc2ccc(Cl)cc2Cl)cc1	44*	2	1.4	-11	109	65	41	-9	-8
Cc1ccc(NC(=S)N2CCC(c3ccc(C)cc3)C2)cc1 (stereo unspecified)	2	28	1.6	-24	122	104	x	x	x
CCOc1cc(/C=N/NC(N)=S)cc(Br)c1OCc1ccccc1C	-1	19	1.1	-6	105	106	x	x	x
Cc1ccc(NC(=O)Nc2ccc(F)cc2)cc1Cl	15	69	1.8	-21	119	91	x	x	x
Cc1cccc(OCC(=O)Nc2ccc3c(c2)OCO3)c1C	13	26	1.2	0	100	92	x	x	x
OC(COc1ccccc1)CSc1ncn[nH]1 (stereo unspecified)	-2	19	1	-8	107	105	x	x	x
CCCCOc1ccc(Br)cc1CSC(=N)N	58*	-52	0.85	26	77	51	71*	25*	21*
c1ccc2oc(-c3csc(N4CCOCC4)n3)cc2c1	58*	138*	5.8*	20	80	53	31	-17	-103
C[C@H]1O[C@@H](O[C@H]2[C@@H](O)C[C@H](O[C@H]3[C@@H](O)C[C@H](O[C@H]4CC[C@@]5(C)[C@H](CC[C@@H]6[C@@H]5C[C@@H](O)[C@]5(C)[C@@H](C7=CC(=O)OC7)CC[C@]65O)C4)O[C@@H]3C)O[C@@H]2C)C[C@H](O)[C@@H]1O	87*	-94	0.75	-29	126	25	82*	-7	-16
